Data taken from ChEMBL document CHEMBL5335797, “Design, Synthesis, and Evaluation of New 1H-Benzo[d]imidazole Based PqsR Inhibitors as Adjuvant Therapy for Pseudomonas aeruginosa Infections” (J Med Chem, 2024).
The source made the active and inactive calls. The rule behind the calls is not given here.

Experiments:
[1] = Inhibition of Pseudomonas aeruginosa pqsA-lux complex expressed in Pseudomonas aeruginosa PAO1-L by bioluminescent reporter assay
Method in brief: (§1)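 Reporter strains PAO1-L and PA14 carrying chromosomal mCTX::PpqsA-lux, grown in LB at 37 °C. Inhibition read as reduced luminescence. Single-point screen at 10 μM from 10 mM DMSO stock; dose–response curves in both strains; mean ± SD, n = 2.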

[2] = Inhibition of Pseudomonas aeruginosa pqsA-lux complex expressed in Pseudomonas aeruginosa PA14 by bioluminescent reporter assay; method in brief: as §1
[3] = molecular target: T1, Transcriptional regulator MvfR (Pseudomonas aeruginosa PA14) (UniProt A0A072ZLE6); assay: Antagonist activity at PqsR in wild-type Pseudomonas aeruginosa PAO1-L assessed as inhibition of pyocyanin level at 3 times IC50 incubated for 16 hrs by absorbance based assay relative to control; settings: filed as antagonist
T1 sequence (whole entry): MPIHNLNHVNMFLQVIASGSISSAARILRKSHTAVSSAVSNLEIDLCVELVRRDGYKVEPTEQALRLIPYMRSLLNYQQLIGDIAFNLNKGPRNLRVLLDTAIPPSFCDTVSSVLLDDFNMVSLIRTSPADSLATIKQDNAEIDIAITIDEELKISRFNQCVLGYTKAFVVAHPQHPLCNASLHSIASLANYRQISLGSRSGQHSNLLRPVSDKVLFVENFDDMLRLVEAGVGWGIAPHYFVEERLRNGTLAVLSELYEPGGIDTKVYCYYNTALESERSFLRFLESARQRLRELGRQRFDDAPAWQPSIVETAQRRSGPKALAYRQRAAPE

A549 = assay: Cytotoxicity against human A549 cells assessed as cell viability upto 100 uM incubated for 24 hrs by resazurin reduction assay; assay type: toxicity, cell-based; settings: a549, 24 h
Method in brief: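 A549 cells in DMEM with 10% FBS and 1% PSN, seeded at 1 × 10^4 cells/well. Compound at 1, 50 and 100 μM in sextuplicate, 24 h at 37 °C and 5% CO2. Vehicle control 1% DMSO; positive control 100 μM K2Cr2O7. Alamar blue added for 4–6 h, fluorescence read at ex 510/em 590 nm, normalized to DMSO.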

Pseudomonas aeruginosa [4] = assay: Inhibition of Pseudomonas aeruginosa pqsA-lux complex expressed in Pseudomonas aeruginosa PAO1-L at 10 uM by bioluminescent reporter assay; method in brief: as §1
Pseudomonas aeruginosa [5] = assay: Inhibition of Pseudomonas aeruginosa pqsA-lux complex expressed in Pseudomonas aeruginosa PA14 at 10 uM by bioluminescent reporter assay; method in brief: as §1
[6] = molecular target: T1, Transcriptional regulator MvfR (Pseudomonas aeruginosa PA14); assay: Antagonist activity at PqsR in wild-type Pseudomonas aeruginosa PAO1-L assessed as reduction in HHQ level at 0.2 uM by LCMS/MS analysis; settings: filed as antagonist
[7] = molecular target: T1, Transcriptional regulator MvfR (Pseudomonas aeruginosa PA14); assay: Antagonist activity at PqsR in wild-type Pseudomonas aeruginosa PA14 assessed as reduction in HHQ level at 0.2 uM by LCMS/MS analysis; settings: filed as antagonist
[8] = molecular target: T1, Transcriptional regulator MvfR (Pseudomonas aeruginosa PA14); assay: Antagonist activity at PqsR in Pseudomonas aeruginosa IPCD48 clinical isolate assessed as reduction in HHQ level at 0.2 uM by LCMS/MS analysis; settings: filed as antagonist
[9] = molecular target: T1, Transcriptional regulator MvfR (Pseudomonas aeruginosa PA14); assay: Antagonist activity at PqsR in Pseudomonas aeruginosa LESB58 clinical isolate assessed as reduction in AQ level at 0.2 uM by LCMS/MS analysis; settings: filed as antagonist
[10] = molecular target: T1, Transcriptional regulator MvfR (Pseudomonas aeruginosa PA14); assay: Antagonist activity at PqsR in Pseudomonas aeruginosa IPCD1331 clinical isolate assessed as reduction in HHQ level at 0.2 uM by LCMS/MS analysis
[11] = molecular target: T1, Transcriptional regulator MvfR (Pseudomonas aeruginosa PA14); assay: Antagonist activity at PqsR in Pseudomonas aeruginosa IPCD1331 clinical isolate assessed as reduction in PQS level at 0.2 uM by LCMS/MS analysis
[12] = molecular target: T1, Transcriptional regulator MvfR (Pseudomonas aeruginosa PA14); assay: Antagonist activity at PqsR in wild-type Pseudomonas aeruginosa PAO1-L assessed as reduction in PQS level at 0.2 uM by LCMS/MS analysis; settings: filed as antagonist
[13] = molecular target: T1, Transcriptional regulator MvfR (Pseudomonas aeruginosa PA14); assay: Antagonist activity at PqsR in wild-type Pseudomonas aeruginosa PA14 assessed as reduction in PQS level at 0.2 uM by LCMS/MS analysis; settings: filed as antagonist
[14] = molecular target: T1, Transcriptional regulator MvfR (Pseudomonas aeruginosa PA14); assay: Antagonist activity at PqsR in Pseudomonas aeruginosa IPCD48 clinical isolate assessed as reduction in PQS level at 0.2 uM by LCMS/MS analysis; settings: filed as antagonist
[15] = molecular target: T1, Transcriptional regulator MvfR (Pseudomonas aeruginosa PA14); assay: Antagonist activity at PqsR in wild-type Pseudomonas aeruginosa PAO1-L assessed as reduction in HQNO level at 0.2 uM by LCMS/MS analysis relative to control; design: scale not given: the % may be the effect or the level left
[16] = molecular target: T1, Transcriptional regulator MvfR (Pseudomonas aeruginosa PA14); assay: Antagonist activity at PqsR in wild-type Pseudomonas aeruginosa PA14 assessed as reduction in HQNO level at 0.2 uM by LCMS/MS analysis relative to control; design: scale not given: the % may be the effect or the level left
[17] = molecular target: T1, Transcriptional regulator MvfR (Pseudomonas aeruginosa PA14); assay: Antagonist activity at PqsR in Pseudomonas aeruginosa IPCD1350 clinical isolate assessed as reduction in HQNO level at 0.2 uM by LCMS/MS analysis relative to control; design: scale not given: the % may be the effect or the level left
[18] = molecular target: T1, Transcriptional regulator MvfR (Pseudomonas aeruginosa PA14); assay: Antagonist activity at PqsR in Pseudomonas aeruginosa LESB58 clinical isolate assessed as reduction in HQNO level at 0.2 uM by LCMS/MS analysis relative to control; design: scale not given: the % may be the effect or the level left
[19] = molecular target: T1, Transcriptional regulator MvfR (Pseudomonas aeruginosa PA14); assay: Antagonist activity at PqsR in Pseudomonas aeruginosa IPCD1331 clinical isolate assessed as reduction in HQNO level at 0.2 uM by LCMS/MS analysis relative to control; design: scale not given: the % may be the effect or the level left
[20] = molecular target: T1, Transcriptional regulator MvfR (Pseudomonas aeruginosa PA14); assay: Antagonist activity at PqsR in Pseudomonas aeruginosa IPCD48 clinical isolate assessed as reduction in HQNO level at 0.2 uM by LCMS/MS analysis relative to control; design: scale not given: the % may be the effect or the level left
[21] = molecular target: T1, Transcriptional regulator MvfR (Pseudomonas aeruginosa PA14); assay: Antagonist activity at PqsR in Pseudomonas aeruginosa IPCD1451 clinical isolate assessed as reduction in HQNO level at 0.2 uM by LCMS/MS analysis
[22] = molecular target: T1, Transcriptional regulator MvfR (Pseudomonas aeruginosa PA14); assay: Antagonist activity at PqsR in wild-type Pseudomonas aeruginosa PAO1-L assessed as inhibition of pyocyanin level at 200 nM incubated for 16 hrs by absorbance based assay; settings: filed as antagonist
[23] = molecular target: T1, Transcriptional regulator MvfR (Pseudomonas aeruginosa PA14); assay: Antagonist activity at PqsR in wild-type Pseudomonas aeruginosa PA14 assessed as inhibition of pyocyanin level at 200 nM incubated for 16 hrs by absorbance based assay; settings: filed as antagonist
[24] = molecular target: T1, Transcriptional regulator MvfR (Pseudomonas aeruginosa PA14); assay: Antagonist activity at PqsR in Pseudomonas aeruginosa IPCD1451 clinical isolate assessed as inhibition of pyocyanin level at 200 nM incubated for 16 hrs by absorbance based assay
[25] = molecular target: T1, Transcriptional regulator MvfR (Pseudomonas aeruginosa PA14); assay: Antagonist activity at PqsR in Pseudomonas aeruginosa IPCD1350 clinical isolate assessed as inhibition of pyocyanin level at 200 nM incubated for 16 hrs by absorbance based assay; settings: filed as antagonist
[26] = molecular target: T1, Transcriptional regulator MvfR (Pseudomonas aeruginosa PA14); assay: Antagonist activity at PqsR in Pseudomonas aeruginosa LESB58 clinical isolate assessed as inhibition of pyocyanin level at 200 nM incubated for 16 hrs by absorbance based assay; settings: filed as antagonist
[27] = molecular target: T1, Transcriptional regulator MvfR (Pseudomonas aeruginosa PA14); assay: Antagonist activity at PqsR in Pseudomonas aeruginosa IPCD1331 clinical isolate assessed as inhibition of pyocyanin level at 200 nM incubated for 16 hrs by absorbance based assay; settings: filed as antagonist
[28] = molecular target: T1, Transcriptional regulator MvfR (Pseudomonas aeruginosa PA14); assay: Antagonist activity at PqsR in Pseudomonas aeruginosa IPCD48 clinical isolate assessed as inhibition of pyocyanin level at 200 nM incubated for 16 hrs by absorbance based assay; settings: filed as antagonist
Pseudomonas aeruginosa [29] = assay: Inhibition of biofilm formation in Pseudomonas aeruginosa PAO1-L at 10 uM incubated for 6 to 24 hrs by SYTO9/PI staining based confocal laser scanning microscopy; assay type: functional, organism-based; settings: time 6-24 hrs
Method in brief: (§2)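 PAO1-L biofilms grown on glass coverslips in a rolling bioreactor (20 rpm) in FAB 10 mM glucose, inoculated at OD600 0.01, 30 °C for 24 h with 10 μM compound from the start. Then PBS wash and 6 or 24 h in fresh medium with 60 μg/mL ciprofloxacin, 20 μM compound, or both. LIVE/DEAD BacLight staining, CLSM; live/dead ratios against untreated.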

Pseudomonas aeruginosa [30] = assay: Potentiation of Ciprofloxacin-induced antibiofilm activity in Pseudomonas aeruginosa PAO1-L at 10 uM incubated for 6 to 24 hrs by SYTO9/PI staining based confocal laser scanning microscopy; assay type: functional, organism-based; settings: time 6-24 hrs; method in brief: as §2
Pseudomonas aeruginosa [31] = assay: Inhibition of biofilm formation in GFP-labeled Pseudomonas aeruginosa PAO1-L at 1 uM incubated for 16 hrs by PI staining based confocal laser scanning microscopy; assay type: functional, organism-based
Method in brief: (§3)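 GFP-tagged strain (pMMG) grown in RPMI-1640 with 20 mM glucose and 2 μM FeCl3. Seeded at OD600 0.01 on glass coverslips, static 1.5 h at 37 °C. Compound added at 1 μM, then shaken at 60 rpm and 37 °C for 16 h. Tobramycin 100 μg/mL plus propidium iodide 2 μM for a further 2 or 6 h. CLSM, 5 random z-stacks per coverslip.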

Pseudomonas aeruginosa [32] = assay: Potentiation of Tobramycin-induced antibiofilm activity in Pseudomonas aeruginosa PAO1-L at 1 uM preincubated for 16 hrs followed by tobramycin addition measured for 2 to 6 hrs by PI staining based confocal laser scanning microscopy; assay type: functional, organism-based; settings: time 18-22 hrs; method in brief: as §3

## Cn1c(NCC(O)COc2ccc(CC#N)cc2)nc2cc(Cl)ccc21 (stereo not given)
[1]
  IC50: Not Active
[2]
  IC50: Not Active

## CC(C)n1c(NCC(O)COc2ccc(CC#N)cc2F)nc2ccc(Cl)cc21 (stereo not given)
[3]
  inhibition: > 50%
A549
  Activity: Non-Toxic

## N#CCc1ccc(OCC(O)CNc2nc3ccc(Cl)cc3n2C2CC2)cc1 (stereo not given)
[3]
  inhibition: > 50%

## CC(C)n1c(NCC(N)COc2ccc(CC#N)cc2)nc2ccc(Cl)cc21 (stereo not given)
[2]
  IC50: Not Active

## Cn1c(NCC(O)COc2ccc(CC#N)cc2)nc2ccc(Cl)cc21 (stereo not given)
[3]
  inhibition: > 50%

## N#CCc1ccc(OCC(O)CNc2nc3ccc(Cl)cc3s2)cc1 (stereo not given)
Pseudomonas aeruginosa [4]
  inhibition: inactive
Pseudomonas aeruginosa [5]
  inhibition: inactive

## CN(C)CCn1c(NCC(O)COc2ccc(CC#N)cc2)nc2ccc(Cl)cc21 (stereo not given)
[1]
  IC50: Not Active
[2]
  IC50: Not Active

## N#CCc1ccc(OCC(O)CNc2nc3ccc(Cl)cc3n2C2CCC2)cc1 (stereo not given)
[3]
  inhibition: > 50%

## N#CCc1ccc(OCC(O)CNc2nc3ccc(Cl)cc3o2)cc1 (stereo not given)
Pseudomonas aeruginosa [4]
  inhibition: inactive
Pseudomonas aeruginosa [5]
  inhibition: inactive

## Cn1c(NCC(O)COc2ccc(CC#N)cc2)nc2cc(Cl)c(Cl)cc21 (stereo not given)
[1]
  IC50: Not Active
[2]
  IC50: Not Active

## COCCn1c(NCC(O)COc2ccc(CC#N)cc2)nc2ccc(Cl)cc21 (stereo not given)
[3]
  inhibition: > 50%

## CN1CCC(n2c(NCC(O)COc3ccc(CC#N)cc3)nc3ccc(Cl)cc32)CC1 (stereo not given)
[1]
  IC50: Not Active
[2]
  IC50: Not Active

## Cn1c(NCC(O)COc2ccc(CC#N)cc2)nc2ccc(C(F)(F)F)cc21 (stereo not given)
[1]; read-out: IC50
  IC50: 1500 nM
[2]
  IC50: Not Active

## CCn1c(NCC(O)COc2ccc(CC#N)cc2)nc2ccc(Cl)cc21 (stereo not given)
[3]
  inhibition: > 50%

## N#CCc1ccc(OCC(O)CNc2nc3ccc(Cl)cc3n2CCOCc2ccccc2)cc1 (stereo not given)
[2]
  IC50: Not Active

## N#CCc1ccc(OCC(O)CNc2nc3ccc(Cl)cc3n2CCO)cc1 (stereo not given)
[3]
  inhibition: > 50%

## CC(C)n1c(NCC(O)COc2ccc(CC#N)cc2)nc2ccc(Cl)cc21 (stereo not given)
[6]
  Activity: Active
[7]
  Activity: Active
[8]
  Activity: Active
[9]
  Activity: Active
[10]
  Activity: inactive
[11]
  Activity: inactive
[12]
  Activity: Active
[13]
  Activity: Active
[14]
  Activity: Active
[15]
  Activity: 20%
[16]
  Activity: 20%
[17]
  Activity: 20%
[18]
  Activity: 20%
[19]
  Activity: 20%
[20]
  Activity: 20%
[21]
  Activity: inactive
[22]
  inhibition: Active
[23]
  inhibition: Active
[24]
  inhibition: inactive
[25]
  inhibition: Active
[26]
  inhibition: Active
[27]
  inhibition: Active
[28]
  inhibition: Active
Pseudomonas aeruginosa [29]
  inhibition: inactive
Pseudomonas aeruginosa [30]
  Activity: Active
Pseudomonas aeruginosa [31]
  inhibition: inactive
Pseudomonas aeruginosa [32]
  Activity: Active
A549
  Activity: Non-Toxic

## CC(C)n1c(NCC(O)COc2ccc(CC#N)c(F)c2)nc2ccc(Cl)cc21 (stereo not given)
[3]
  inhibition: > 50%

## Cn1c(SCC(O)COc2ccc(CC#N)cc2)nc2ccc(Cl)cc21 (stereo not given)
Pseudomonas aeruginosa [4]
  inhibition: inactive
Pseudomonas aeruginosa [5]
  inhibition: inactive
